# Most compounds without a hit are left out; they make up all but 2.1% or so of the library.
# RanGTP-Imp inh: inhibitors of RanGTP-importin-beta interaction, primary screen, biochemical, FRET, CFP-Ran, YFP-importin-beta, homogeneous; 1.1% of 300,000 active; inhibition, % (concentration not given with the values); AID 2216; cell-free CFP-Ran/YFP-importin-beta FRET ratio;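 active = more than half of the replicate wells show a fall in the fluorescence ratio signal beyond about 16%, limit read from the data, passing the limit was not always enough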;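 also: 0% = DMSO wells and 100% = Ran loaded with GDP instead of GTP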
# Runt-SMMHC FRET: blocks binding of human RUNX1 Runt domain to CBFb-SMMHC; 0.74% of 220,000 active; inhibition, % at 20 µM; Cerulean-Runt/Venus-CBFb-SMMHC FRET ratio 530/480, 1 h; AID 1434; Q01196+Q13951;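 active = mean inhibition across duplicate retests at 20 µM reaching about 50%, limit read from the data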;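 also: 0% = DMSO wells and 100% = wells with excess untagged CBFb-SMMHC; inhibitors lower the FRET ratio by blocking Runt binding to CBFb-SMMHC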
# TbHK1 inh: blocks Trypanosoma brucei hexokinase 1 activity. inhibition, % at 10 µM. 0.11% of 220,000 active. recombinant TbHK1, G6PDH-coupled NADH A340. AID 1430;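 active = inhibition of 50% or more in the single-dose primary screen; inactive = inhibition below 50%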
# p97 ATPase inh: inhibitors of human p97 ATPase; AID 1481; inhibition, % at 8 µM; P55072; 0.42% of 220,000 active; recombinant p97 ATPase, Kinase-Glo ATP luminescence, 3 h; in the data active = inhibition above about 15%;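 also: 0% = DMSO vehicle and 100% = wells lacking enzyme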
# Runt-CBFb FRET: inhibitors of human RUNX1 Runt domain binding to CBFb | Cerulean-Runt/Venus-CBFb FRET ratio 530/480, 1 h | inhibition, % at 20 µM | 0.46% of 220,000 active | AID 1496;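 active = inhibition over about 50% at 20 µM in the single-dose screen, limit read from the data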;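 also: 0% = DMSO wells and 100% = excess unlabeled CBFb competitor control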
#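 test system = Cerulean-tagged RUNX1 Runt domain (FRET donor) fusion protein | reagent = Venus-CBFb binding partner, 100 nM | incubation = protein complex preformed 1 h, compound exposure 1 h, room temperature, dark | detection = FRET fluorescence | read-out basis = loss of energy transfer signal | controls = 5 µM unlabeled CBFb as full-inhibition high control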
# Hck-Nef inh: blocks Nef-activated human Hck kinase. inhibition, % at 20 µM. P08631. 0.68% of 220,000 active. Recombinant Hck-YEEI plus Nef, Z-Lyte FRET kinase assay;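 active = Hck-Nef kinase inhibition above about 50%, limit read from the data; inactive = inhibition below that limit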;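 also: 0% = DMSO with Hck plus Nef and 100% = Hck alone without Nef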
# Target sequence (P08631 whole entry, looked up): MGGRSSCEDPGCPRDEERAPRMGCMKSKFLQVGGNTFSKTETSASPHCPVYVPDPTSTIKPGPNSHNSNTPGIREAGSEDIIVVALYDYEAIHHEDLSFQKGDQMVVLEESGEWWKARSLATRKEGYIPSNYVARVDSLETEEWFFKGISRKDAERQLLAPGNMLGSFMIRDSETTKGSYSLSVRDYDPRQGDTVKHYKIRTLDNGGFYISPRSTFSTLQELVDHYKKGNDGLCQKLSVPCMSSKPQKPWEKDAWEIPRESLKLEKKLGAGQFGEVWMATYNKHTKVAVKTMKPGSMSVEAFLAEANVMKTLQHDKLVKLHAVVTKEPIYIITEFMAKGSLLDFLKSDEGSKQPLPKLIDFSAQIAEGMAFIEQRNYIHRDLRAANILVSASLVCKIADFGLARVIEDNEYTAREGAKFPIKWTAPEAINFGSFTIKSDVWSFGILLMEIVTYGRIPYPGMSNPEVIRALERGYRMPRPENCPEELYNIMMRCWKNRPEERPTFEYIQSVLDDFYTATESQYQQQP
# YIC FRET counter: counter-screen YIC FRET for RanGTP-importin-beta inhibitors; Purified YIC probe, intramolecular FRET ratio YFP/CFP; 40% of 1,000 active; shares compounds with RanGTP-Imp inh; IC50, µM;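 active = fitted half-maximal inhibitory concentration no more than tenfold above the top dose tested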
# The depositor's hits bear a star; nt = no result given.
SMILES,RanGTP-Imp inh,Runt-SMMHC FRET,TbHK1 inh,p97 ATPase inh,Runt-CBFb FRET,Hck-Nef inh,YIC FRET counter
CC1CN(C(=O)c2cc3cc(Br)ccc3[nH]2)CC(C)O1 (configuration not stated),1,nt,nt,nt,nt,nt,nt
Cc1ccc(S(=O)(=O)CCC(=O)NC2CCCC2)cc1,-3,nt,nt,nt,nt,nt,nt
CC(C)[C@H](N)C(=O)NC[C@H]1CC[C@H](C(=O)N[C@@H](Cc2ccccc2)C(=O)O)CC1,1,nt,nt,nt,nt,nt,nt
Cc1cc(C)cc(N(C(C)C(=O)N2CCCC2)S(C)(=O)=O)c1 (configuration not stated),0,nt,nt,nt,nt,nt,nt
Cc1ccc(S(=O)(=O)c2cc3c(=O)n4cccc(C)c4nc3n(C3CCCCC3)c2=N)cc1,34*,nt,nt,nt,nt,nt,3.9*
O=C1c2cnc3ncnn3c2CC2c3ccccc3CCN12 (configuration not stated),4,36,0,6,14,32,nt
CCC(=O)Nc1nnc(SCC(=O)NC2CCCC2)s1,3,nt,nt,nt,nt,nt,nt
CCOC(=O)C1CCN(c2nc(C)cc(C)c2C#N)CC1,8,2,12,-3,0,7,nt
CC(C)OCCCNC(=O)CCSc1ccc(Cl)cc1,27*,-2,-5,-3,1,-1,>50
COC(=O)C1=CN(C2CC2)C=C(C(=O)OC)C1c1ccc(C(F)(F)F)cc1,26*,123*,-6,1,80*,26,19*
COC(=O)C1=CN(Cc2ccccc2)C=C(C(=O)OC)C1c1cc(F)ccc1F,24*,nt,nt,nt,nt,nt,21*
CCc1ccc(C(=O)c2cc3ccc(O)cc3oc2=O)cc1,45*,nt,nt,nt,nt,nt,11*
Clc1nnc(Cl)c2c1ncn2Cc1ccccc1,4,nt,nt,nt,nt,nt,nt
COc1ccc(C(=O)N/C(=C/c2ccccc2F)C(=O)NCCN2CCOCC2)cc1OC,3,nt,nt,nt,nt,nt,nt
Cc1ccc(C(=O)Nc2nnc(SCC(=O)N3CCCc4ccccc43)s2)cc1,39*,1,-13,0,1,2,>50
O=C(NC1CCCC1)c1sc(=S)n2c1[nH]c(=O)c1ccccc12,-2,-24,-5,12,-12,6,nt
O=C(O)c1cc(NN=C2c3ccccc3-c3ccccc32)ccc1Cl,-5,nt,nt,nt,nt,nt,nt
NC(=S)N/N=C/c1ccc(C23CC4CC(CC(C4)C2)C3)cc1,5,nt,nt,nt,nt,nt,nt
CCN(C(=O)c1c(C)cc(=O)oc1C)c1ccc2c(c1)OCO2,17*,-3,-5,2,4,-2,>50
CCCN(CCO)Cc1cccc(Br)c1,20*,-4,3,-5,-1,-9,>50
Cc1ccc2c(c1)N(CC(=O)NC1CCCC1)C(=O)c1cccnc1O2,-2,nt,nt,nt,nt,nt,nt
Cc1nnc(N2CCc3ccccc3C2)[nH]c1=O,-1,-4,4,-2,0,2,nt
COc1cccc2c1Oc1ncccc1N(C(=O)CCC(=O)NCc1cccc(C)c1)C2,6,nt,nt,nt,nt,nt,nt
O=[N+]([O-])c1cc(CN2CCCC2)ccc1Sc1ccc(Cl)cc1,19*,1,5,0,-1,9,>50
CCCN1CC(O)=C(C#N)C1=O,24*,1,2,7,0,12,>50
SMILES,RanGTP-Imp inh,Runt-SMMHC FRET,TbHK1 inh,p97 ATPase inh,Runt-CBFb FRET,Hck-Nef inh,YIC FRET counter
Cc1ccc(N(C(=O)CNC(=O)c2ccco2)C(C(=O)NC2CCCC2)c2cccnc2)cc1F (configuration not stated),1,nt,nt,nt,nt,nt,nt
O=c1[nH]c(Nc2ccccn2)cc2ccccc12,38*,nt,nt,nt,nt,nt,>50
O=C(N(c1ccccc1)c1ccccc1)N(c1ccccc1)c1ccccc1,-1,-1,0,1,0,8,nt
CCCCSCCCNC(=O)c1ccc(CS(=O)(=O)c2ccccc2OC)o1,-1,nt,nt,nt,nt,nt,nt
O=C(Nc1ccc(NC(=O)c2cccnc2Cl)cc1)c1cccc(Cl)c1,1,nt,nt,nt,nt,nt,nt
CC(=O)N1c2ccc(S(=O)(=O)N3CCC(C(=O)Nc4cccc(Cl)c4)CC3)cc2CC1C (configuration not stated),25*,nt,nt,nt,nt,nt,>50
CCOC(=O)c1ccc(-c2ccc3c(=O)c4ccccc4n(C)c3c2)cc1F,44*,nt,nt,nt,nt,nt,1.3*
COc1ccc2cc(C#N)c(N3CCN(C(=O)c4ccccc4C)CC3)nc2c1,31*,6,-9,-2,12,-30,>50
Cc1ccc(C)c(N2CCN(c3ccncc3N)CC2)c1,1,1,-6,-1,1,13,nt
CCOc1ccc(N(CC(=O)NC2CCCC2)C(=O)CCC(=O)Nc2nccs2)cc1,-1,nt,nt,nt,nt,nt,nt
C=CCn1c(SCCOc2ccc(OC)cc2)nnc1C(CO)NC(=O)c1ccc(OC)cc1 (configuration not stated),19*,-5,4,1,2,-11,>50
CC1(C)CC(=O)C=C(Nc2ccccc2F)C1,25*,0,-4,-3,1,1,>50
CCc1ccc(NC(=O)[C@H](C)NC(=O)C2CCN(C(=O)[C@@H](N)C(C)C)CC2)cc1,-2,nt,nt,nt,nt,nt,nt
CC(=O)c1cccc(Nc2cc(C)nc3ccccc23)c1,1,0,-51,6,2,29,nt
Cc1c(Cc2ccccc2)c(=O)oc2c(O)c(O)ccc12,-1,8,15,-2,19,-24,nt
C[n+]1cccc2ccc3c(c21)OC(N)=C(C#N)C3c1ccccc1 (configuration not stated),2,0,-17,6,-19,1,nt
COc1ccccc1CNC(=O)COC(=O)Cc1ccc(Cl)cc1,17*,-5,-1,0,0,0,>50
Cc1ccc(/C=N\Nc2cn[nH]c(=O)c2Cl)cc1,4,0,-67,2,1,2,nt
CC(C)NC(=O)C1CC=CCC1C(=O)O (configuration not stated),25*,2,3,5,0,4,>50
Cc1ccc(S(=O)(=O)N2CCCN(c3nc4cc(C)ccc4cc3C#N)CC2)cc1,32*,48,-4,-1,8,0,28*
CN1C(=O)NC(c2ccccc2[N+](=O)[O-])C2=C1CCCC2=O (configuration not stated),7,nt,nt,nt,nt,nt,nt
CC(C)Sc1nnc(CNC(=O)C23CC4CC(CC(C4)C2)C3)n1C1CCCCC1,20*,-6,-6,6,-8,0,>50
Cc1cccc(-n2c(C)cc(/C=C3\C(=N)N4N=C(CC(C)C)SC4=NC3=O)c2C)c1,26*,9,34,9,-22,5,>50
Cc1c(CCC(=O)NCCCN2CCCC2=O)c(=O)oc2c(C)c(O)ccc12,33*,nt,nt,nt,nt,nt,16*
COc1ccccc1CN1CC(C(=O)N2CCOCC2)CCC1=O (configuration not stated),4,nt,nt,nt,nt,nt,nt
Cc1ccc(-c2nc3cc(N)ccc3o2)cc1,21*,-5,-13,3,-2,0,>50

# Screening results from PubChem BioAssay.
